ChEMBL document CHEMBL5230144, “Synthesis and Biological Evaluation of Celastrol Derivatives with Improved Cytotoxic Selectivity and Antitumor Activities” (J Nat Prod, 2021)

Assays:
[1] = Cytotoxicity against human mesenchymal bone marrow stem cells measured after 48 hrs by MTT assay; assay type: toxicity, cell-based
[2] = system: MDA-MB-231; test: cells; settings: Homo sapiens, MDA-MB-231, 48 h
[3] = system: KB; test: cells; settings: Homo sapiens, 48 h
[4] = system: MCF7; test: cells; settings: Homo sapiens, MCF7, 48 h
[5] = biological target: T1, Heat shock protein HSP 90-beta/Hsp90 co-chaperone Cdc37 (Homo sapiens, UniProt P08238+Q16543); test: Disruption of His-tagged full length HSP90 (unknown origin)/GST-tagged Cdc37 (unknown origin) at 50 uM measured after 1 hr by HTRF method; assay type: protein-complex assay
T1 sequence (P08238 whole entry): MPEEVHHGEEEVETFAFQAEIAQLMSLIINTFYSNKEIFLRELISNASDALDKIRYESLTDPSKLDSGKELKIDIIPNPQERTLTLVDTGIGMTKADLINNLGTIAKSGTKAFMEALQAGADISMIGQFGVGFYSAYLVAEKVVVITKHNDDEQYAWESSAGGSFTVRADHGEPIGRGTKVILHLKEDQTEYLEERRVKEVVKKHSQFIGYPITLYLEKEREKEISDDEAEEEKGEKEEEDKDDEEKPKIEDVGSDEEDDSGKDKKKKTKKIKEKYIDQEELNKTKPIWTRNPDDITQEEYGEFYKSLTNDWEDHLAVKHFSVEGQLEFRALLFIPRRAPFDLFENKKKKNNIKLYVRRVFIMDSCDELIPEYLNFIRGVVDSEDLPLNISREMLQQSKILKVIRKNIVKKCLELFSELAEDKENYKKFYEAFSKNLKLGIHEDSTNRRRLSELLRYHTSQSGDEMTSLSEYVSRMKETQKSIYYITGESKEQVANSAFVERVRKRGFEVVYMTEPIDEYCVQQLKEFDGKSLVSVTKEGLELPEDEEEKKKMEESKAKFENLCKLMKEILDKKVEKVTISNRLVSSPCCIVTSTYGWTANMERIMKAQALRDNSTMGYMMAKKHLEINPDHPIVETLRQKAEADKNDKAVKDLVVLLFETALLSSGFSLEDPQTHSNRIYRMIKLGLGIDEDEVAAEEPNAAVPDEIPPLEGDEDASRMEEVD
T1 sequence (Q16543 whole entry): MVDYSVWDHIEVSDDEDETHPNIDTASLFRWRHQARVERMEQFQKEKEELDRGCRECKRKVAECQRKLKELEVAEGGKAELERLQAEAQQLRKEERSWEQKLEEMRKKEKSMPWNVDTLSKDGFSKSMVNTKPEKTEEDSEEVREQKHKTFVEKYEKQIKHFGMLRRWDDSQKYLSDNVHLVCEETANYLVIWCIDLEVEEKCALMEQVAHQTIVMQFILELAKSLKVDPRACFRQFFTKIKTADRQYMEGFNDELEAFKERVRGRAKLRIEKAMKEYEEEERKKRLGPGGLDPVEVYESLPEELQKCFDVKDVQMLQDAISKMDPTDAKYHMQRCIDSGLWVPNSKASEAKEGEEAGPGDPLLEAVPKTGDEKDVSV
Method in brief: (§1)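 HTRF in PBS with […], pH 7.3: His-tagged full-length Hsp90 and GST-tagged Cdc37 (each 250 nM final) with compound, 37 °C for 1 h. Anti-GST-Cryptate and anti-6His-XL665 then added for 0.5 h at 37 °C. Time-resolved fluorescence read at ex 320 nm, em 665/620 nm; ratio (665/620) × 10 000.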

[6] = system: A549; test: cells; settings: Homo sapiens, A549, 48 h
[7] = biological target: T1, Heat shock protein HSP 90-beta/Hsp90 co-chaperone Cdc37; test: Disruption of His-tagged full length HSP90 (unknown origin)/GST-tagged Cdc37 (unknown origin) measured after 1 hr by HTRF method; assay type: protein-complex assay; method in brief: as §1

Compound | IC50 at 48 h [1] [nM] | IC50 [2] [nM] | IC50 [3] [nM] | IC50 [4] [nM] | inhibition [5] [%] | IC50 [6] [nM] | IC50 [7] [nM]
C#CCOC(=O)[C@]1(C)CC[C@]2(C)CC[C@]3(C)C4=CC=C5C(=CC(=O)C(OC(=O)N(CC)CC)=C5C)[C@]4(C)CC[C@@]3(C)[C@@H]2C1 | 3200 | 300 |  |  |  |  | 
C#CCOC(=O)[C@]1(C)CC[C@]2(C)CC[C@]3(C)C4=CC=C5C(=CC(=O)C(OC(=O)/C=C/c6ccccc6)=C5C)[C@]4(C)CC[C@@]3(C)[C@@H]2C1 | 2800 | 500 |  |  |  |  | 
CC1=C(O)C(=O)C=C2C1=CC=C1[C@@]2(C)CC[C@@]2(C)[C@@H]3C[C@](C)(C(=O)OCCCl)CC[C@]3(C)CC[C@]12C |  | 800 | 1900 | 1800 | 87 | 6300 | 
C#CCOC(=O)[C@]1(C)CC[C@]2(C)CC[C@]3(C)C4=CC=C5C(=CC(=O)C(OC(=O)CCC)=C5C)[C@]4(C)CC[C@@]3(C)[C@@H]2C1 | 2600 | 400 |  |  |  |  | 
COC(=O)[C@]1(C)CC[C@]2(C)CC[C@]3(C)C4=CC=C5C(=CC(=O)C(O)=C5C)[C@]4(C)CC[C@@]3(C)[C@@H]2C1 [PRISTIMERIN] |  | 800 | 900 | 900 | 83.1 | 1100 | 
C#CCOC(=O)[C@]1(C)CC[C@]2(C)CC[C@]3(C)C4=CC=C5C(=CC(=O)C(OC(=O)/C=C/C)=C5C)[C@]4(C)CC[C@@]3(C)[C@@H]2C1 | 3000 | 500 |  |  |  |  | 
C#CCOC(=O)[C@]1(C)CC[C@]2(C)CC[C@]3(C)C4=CC=C5C(=CC(=O)C(OC(=O)C(=C)C)=C5C)[C@]4(C)CC[C@@]3(C)[C@@H]2C1 | 2400 | 400 |  |  |  |  | 
C#CCOC(=O)[C@]1(C)CC[C@]2(C)CC[C@]3(C)C4=CC=C5C(=CC(=O)C(OC(=O)N6CCCCC6)=C5C)[C@]4(C)CC[C@@]3(C)[C@@H]2C1 | 2400 | 100 |  |  |  |  | 
C#CCOC(=O)[C@]1(C)CC[C@]2(C)CC[C@]3(C)C4=CC=C5C(=CC(=O)C(OC(=O)N6c7ccccc7Sc7ccccc76)=C5C)[C@]4(C)CC[C@@]3(C)[C@@H]2C1 | 2900 | 200 |  |  |  |  | 
CC1=C(O)C(=O)C=C2C1=CC=C1[C@@]2(C)CC[C@@]2(C)[C@@H]3C[C@](C)(C(=O)OCc4ccccc4C)CC[C@]3(C)CC[C@]12C |  |  |  |  |  |  | 10000
C#CCOC(=O)[C@]1(C)CC[C@]2(C)CC[C@]3(C)C4=CC=C5C(=CC(=O)C(OC(=O)/C=C/c6cccc(Cl)c6)=C5C)[C@]4(C)CC[C@@]3(C)[C@@H]2C1 | 2000 | 300 |  |  |  |  | 
C#CCOC(=O)[C@]1(C)CC[C@]2(C)CC[C@]3(C)C4=CC=C5C(=CC(=O)C(OC(C)=O)=C5C)[C@]4(C)CC[C@@]3(C)[C@@H]2C1 | 2400 | 500 |  |  |  |  | 
C#CCOC(=O)[C@]1(C)CC[C@]2(C)CC[C@]3(C)C4=CC=C5C(=CC(=O)C(OC(=O)N(C)CCCC)=C5C)[C@]4(C)CC[C@@]3(C)[C@@H]2C1 | 1000 | 300 |  |  |  |  | 
C#CCOC(=O)[C@]1(C)CC[C@]2(C)CC[C@]3(C)C4=CC=C5C(=CC(=O)C(OC(=O)N(C)CCC)=C5C)[C@]4(C)CC[C@@]3(C)[C@@H]2C1 | 900 | 300 |  |  |  |  | 
C#CCOC(=O)[C@]1(C)CC[C@]2(C)CC[C@]3(C)C4=CC=C5C(=CC(=O)C(OC(=O)N6CCN(c7cccc(OC)c7)CC6)=C5C)[C@]4(C)CC[C@@]3(C)[C@@H]2C1 | 1800 | 300 |  |  |  |  | 
C#CCOC(=O)[C@]1(C)CC[C@]2(C)CC[C@]3(C)C4=CC=C5C(=CC(=O)C(OC(=O)N6CCCC6)=C5C)[C@]4(C)CC[C@@]3(C)[C@@H]2C1 | 2700 | 200 |  |  |  |  | 
C#CCOC(=O)[C@]1(C)CC[C@]2(C)CC[C@]3(C)C4=CC=C5C(=CC(=O)C(OC(=O)N6CCN(c7ccccc7OC)CC6)=C5C)[C@]4(C)CC[C@@]3(C)[C@@H]2C1 | 1800 | 300 |  |  |  |  | 
CCCCOC(=O)[C@]1(C)CC[C@]2(C)CC[C@]3(C)C4=CC=C5C(=CC(=O)C(O)=C5C)[C@]4(C)CC[C@@]3(C)[C@@H]2C1 |  | 900 | 600 | 600 | 86 | 1300 | 
CCOC(=O)[C@]1(C)CC[C@]2(C)CC[C@]3(C)C4=CC=C5C(=CC(=O)C(O)=C5C)[C@]4(C)CC[C@@]3(C)[C@@H]2C1 |  | 700 | 1000 | 1000 | 85.7 | 1700 | 
CC1=C(O)C(=O)C=C2C1=CC=C1[C@@]2(C)CC[C@@]2(C)[C@@H]3C[C@](C)(C(=O)OCc4cccc(C)c4)CC[C@]3(C)CC[C@]12C |  |  |  |  |  |  | 6200
C#CCOC(=O)[C@]1(C)CC[C@]2(C)CC[C@]3(C)C4=CC=C5C(=CC(=O)C(OC(=O)N(CCC)CCC)=C5C)[C@]4(C)CC[C@@]3(C)[C@@H]2C1 | 900 | 300 |  |  |  |  | 

Compound | IC50 at 48 h [1] [nM] | IC50 [2] [nM] | IC50 [3] [nM] | IC50 [4] [nM] | inhibition [5] [%] | IC50 [6] [nM] | IC50 [7] [nM]
C#CCOC(=O)[C@]1(C)CC[C@]2(C)CC[C@]3(C)C4=CC=C5C(=CC(=O)C(OC(=O)N(C)C)=C5C)[C@]4(C)CC[C@@]3(C)[C@@H]2C1 | 2000 | 200 |  |  |  |  | 
C#CCOC(=O)[C@]1(C)CC[C@]2(C)CC[C@]3(C)C4=CC=C5C(=CC(=O)C(OC(=O)N6CCN(c7ccccc7Cl)CC6)=C5C)[C@]4(C)CC[C@@]3(C)[C@@H]2C1 | 1900 | 200 |  |  |  |  | 
C#CCOC(=O)[C@]1(C)CC[C@]2(C)CC[C@]3(C)C4=CC=C5C(=CC(=O)C(OC(=O)/C=C/c6ccccc6F)=C5C)[C@]4(C)CC[C@@]3(C)[C@@H]2C1 | 1400 | 300 |  |  |  |  | 
C#CCOC(=O)[C@]1(C)CC[C@]2(C)CC[C@]3(C)C4=CC=C5C(=CC(=O)C(OC(=O)/C=C/c6cccc(C)c6)=C5C)[C@]4(C)CC[C@@]3(C)[C@@H]2C1 | 2900 | 400 |  |  |  |  | 
CC1=C(O)C(=O)C=C2C1=CC=C1[C@@]2(C)CC[C@@]2(C)[C@@H]3C[C@](C)(C(=O)OCCBr)CC[C@]3(C)CC[C@]12C |  | 100 | 1000 | 1100 | 86.3 | 1600 | 
C#CCOC(=O)[C@]1(C)CC[C@]2(C)CC[C@]3(C)C4=CC=C5C(=CC(=O)C(OC(=O)N6c7ccccc7CCc7ccccc76)=C5C)[C@]4(C)CC[C@@]3(C)[C@@H]2C1 | 1000 | 300 |  |  |  |  | 
C#CCOC(=O)[C@]1(C)CC[C@]2(C)CC[C@]3(C)C4=CC=C5C(=CC(=O)C(OC(=O)c6ccc(F)cc6)=C5C)[C@]4(C)CC[C@@]3(C)[C@@H]2C1 | 2000 | 400 |  |  |  |  | 
C#CCOC(=O)[C@]1(C)CC[C@]2(C)CC[C@]3(C)C4=CC=C5C(=CC(=O)C(OC(=O)N(C)CC)=C5C)[C@]4(C)CC[C@@]3(C)[C@@H]2C1 | 3000 | 300 |  |  |  |  | 
CC1=C(O)C(=O)C=C2C1=CC=C1[C@@]2(C)CC[C@@]2(C)[C@@H]3C[C@](C)(C(=O)OCCC(C)C)CC[C@]3(C)CC[C@]12C |  | 1100 | 1900 | 2000 | 87.8 | 4200 | 
CCCOC(=O)[C@]1(C)CC[C@]2(C)CC[C@]3(C)C4=CC=C5C(=CC(=O)C(O)=C5C)[C@]4(C)CC[C@@]3(C)[C@@H]2C1 |  | 800 | 600 | 500 | 87.4 | 1100 | 
C#CCOC(=O)[C@]1(C)CC[C@]2(C)CC[C@]3(C)C4=CC=C5C(=CC(=O)C(OC(=O)N6CCN(c7ccccc7)CC6)=C5C)[C@]4(C)CC[C@@]3(C)[C@@H]2C1 | 1800 | 200 |  |  |  |  | 
C#CCOC(=O)[C@]1(C)CC[C@]2(C)CC[C@]3(C)C4=CC=C5C(=CC(=O)C(OC(=O)N6CCN(c7ccc(Cl)cc7)CC6)=C5C)[C@]4(C)CC[C@@]3(C)[C@@H]2C1 | 1600 | 200 |  |  |  |  | 
C#CCOC(=O)[C@]1(C)CC[C@]2(C)CC[C@]3(C)C4=CC=C5C(=CC(=O)C(OC(=O)N6c7ccccc7C=Cc7ccccc76)=C5C)[C@]4(C)CC[C@@]3(C)[C@@H]2C1 | 2200 | 200 |  |  |  |  | 
COCCCOC(=O)[C@]1(C)CC[C@]2(C)CC[C@]3(C)C4=CC=C5C(=CC(=O)C(O)=C5C)[C@]4(C)CC[C@@]3(C)[C@@H]2C1 |  | 400 | 600 | 600 | 88.8 | 1000 | 
C=CCOC(=O)[C@]1(C)CC[C@]2(C)CC[C@]3(C)C4=CC=C5C(=CC(=O)C(O)=C5C)[C@]4(C)CC[C@@]3(C)[C@@H]2C1 |  | 800 | 300 | 400 | 89.9 | 800 | 
C#CCOC(=O)[C@]1(C)CC[C@]2(C)CC[C@]3(C)C4=CC=C5C(=CC(=O)C(OC(=O)N(c6ccccc6)c6ccccc6)=C5C)[C@]4(C)CC[C@@]3(C)[C@@H]2C1 | 3100 | 200 |  |  |  |  | 
C#CCOC(=O)[C@]1(C)CC[C@]2(C)CC[C@]3(C)C4=CC=C5C(=CC(=O)C(OC(=O)N6CCN(C)CC6)=C5C)[C@]4(C)CC[C@@]3(C)[C@@H]2C1 | 2000 | 300 |  |  |  |  | 
C#CCOC(=O)[C@]1(C)CC[C@]2(C)CC[C@]3(C)C4=CC=C5C(=CC(=O)C(OC(=O)c6ccc(Br)cc6)=C5C)[C@]4(C)CC[C@@]3(C)[C@@H]2C1 | 2200 | 300 |  |  |  |  | 
C#CCOC(=O)[C@]1(C)CC[C@]2(C)CC[C@]3(C)C4=CC=C5C(=CC(=O)C(OC(=O)N(CCCC)CCCC)=C5C)[C@]4(C)CC[C@@]3(C)[C@@H]2C1 | 1200 | 100 |  |  |  |  | 
C#CCOC(=O)[C@]1(C)CC[C@]2(C)CC[C@]3(C)C4=CC=C5C(=CC(=O)C(OC(=O)C=C)=C5C)[C@]4(C)CC[C@@]3(C)[C@@H]2C1 | 3700 | 700 |  |  |  |  | 
